# Measurements from PMC3444677 (Chemical research in toxicology, 2012).
# Values joined by “and” are separate entries in the source; they are usually repeats but may differ in a detail not shown here. Identical values can stand only once.
# Legend:
# WT hERG1 channels = WT hERG1 channels (Homo sapiens, UniProt Q12809); assay: Two-electrode voltage clamp of WT hERG1 channels in Xenopus oocytes; type: cell-based
# hEAG1 channels = molecular target: T1, hEAG1 channels (Homo sapiens, UniProt O95259); assay: Two-electrode voltage clamp of hEAG1 channels in Xenopus oocytes; type: cell-based; conditions: 10 μM, n = 4
# T1 sequence (O95259 1-962 isoform O95259-2): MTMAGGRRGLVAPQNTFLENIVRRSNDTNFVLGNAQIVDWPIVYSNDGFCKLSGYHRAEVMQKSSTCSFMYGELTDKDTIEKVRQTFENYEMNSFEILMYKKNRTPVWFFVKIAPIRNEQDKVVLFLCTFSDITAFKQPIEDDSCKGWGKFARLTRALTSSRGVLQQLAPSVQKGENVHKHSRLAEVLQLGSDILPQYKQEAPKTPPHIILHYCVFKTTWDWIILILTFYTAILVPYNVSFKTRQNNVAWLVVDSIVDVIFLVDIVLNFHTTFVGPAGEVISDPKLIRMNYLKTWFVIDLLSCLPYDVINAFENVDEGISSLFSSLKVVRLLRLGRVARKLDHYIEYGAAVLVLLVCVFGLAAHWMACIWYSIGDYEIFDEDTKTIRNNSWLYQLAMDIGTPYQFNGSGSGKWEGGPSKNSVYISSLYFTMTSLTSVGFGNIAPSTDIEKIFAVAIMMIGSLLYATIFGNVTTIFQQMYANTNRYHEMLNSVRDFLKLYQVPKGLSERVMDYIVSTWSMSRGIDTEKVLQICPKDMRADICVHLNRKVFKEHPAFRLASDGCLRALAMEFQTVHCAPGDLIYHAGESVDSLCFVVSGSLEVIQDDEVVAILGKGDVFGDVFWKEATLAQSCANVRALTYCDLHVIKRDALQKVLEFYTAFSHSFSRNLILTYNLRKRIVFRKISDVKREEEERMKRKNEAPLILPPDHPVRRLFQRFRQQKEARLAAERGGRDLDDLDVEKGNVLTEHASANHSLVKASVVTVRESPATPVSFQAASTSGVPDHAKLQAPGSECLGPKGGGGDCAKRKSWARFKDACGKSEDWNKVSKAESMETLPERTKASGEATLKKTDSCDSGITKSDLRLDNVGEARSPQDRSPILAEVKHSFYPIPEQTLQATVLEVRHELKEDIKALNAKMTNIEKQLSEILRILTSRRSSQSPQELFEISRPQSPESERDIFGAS
# Procedure, shortened: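 Stage IV–V Xenopus oocytes were injected with ~0.2 ng WT or mutant hEAG1 cRNA, held 2–3 days at 18 °C in Barth's saline, and recorded by two-electrode clamp at 22–24 °C. Holding was −80 mV, with 2-s steps from −70 to +40 mV. G = end-of-pulse current/(Vt − Erev), divided by a Boltzmann-extrapolated control Imax, then Boltzmann-fitted for V0.5 and k.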
# hERG channel [1] = molecular target: T2, hERG channel (Homo sapiens, UniProt Q12809); conditions: for Thallium flux via hERG relative to vehicle controls (reduced to): 30 μM, mean ± SEM, n = 3; for Rel. Pot., thallium flux: relative potency compared to AZA1
# hERG channel [2] = molecular target: T2, hERG channel; conditions: for hERG binding of [3H]dofetilide relative to vehicle controls (reduced to): 10 μM; for Rel. Pot., channel binding: relative potency compared to AZA1
# Y652A hERG1 channels = Y652A hERG1 channels (Homo sapiens, UniProt Q12809, Y652A); assay: Two-electrode voltage clamp of Y652A hERG1 channels in Xenopus oocytes; type: cell-based; conditions: 10 μM
# hERG channel [3] = molecular target: T2, hERG channel; conditions: for Maximum inhibition of hERG currents: 1.9 μM, mean ± SEM, n = 3; for Rel. Pot., patch clamp: relative potency compared to AZA1
# F656T hERG1 channels = F656T hERG1 channels (Homo sapiens, UniProt Q12809, F656T); assay: Two-electrode voltage clamp of F656T hERG1 channels in Xenopus oocytes; type: cell-based; conditions: 10 μM
# [4] = tested on: Jurkat T lymphocyte cells; conditions: fold more potent than AZA1; cited from earlier work
# [5] = 10 μM, during 37.8 s pulse to 0 mV
compound,measurement,setting,value
"C=C(C[C@@]12C[C@@H](C)C[C@H](O1)[C@H]1O[C@]3(C[C@H]1O2)NC[C@H](C)C[C@@H]3C)[C@H]1O[C@@](O)([C@@H](O)[C@@H]2C[C@H]3O[C@@]4(CC[C@]5(CC=C[C@@H](/C=C/CCC(=O)O)O5)O4)[C@H](C)C[C@H]3O2)[C@H](C)C[C@@H]1C [AZA1, azaspiracid]",Slope factor k of G-Vt relationship,"WT hERG1 channels; 10 μM, control 8.1 ± 0.3, n = 6",9.6 ± 0.3
same,V0.5 of G-Vt relationship,"WT hERG1 channels; 10 μM, control -22.0 ± 0.5 mV, n = 6",-20.7 ± 0.5 mV
same,Amplitude of fast component of onset of block,WT hERG1 channels; [5],0.325
same,Amplitude of slow component of onset of block,WT hERG1 channels; [5],0.433
same,τfast of onset of current block,WT hERG1 channels; [5],2.96 s
same,τslow of onset of current block,WT hERG1 channels; [5],12.66 s
same,"Peak outward hERG1 current, % of control","WT hERG1 channels; 10 μM, measured at -10 mV, oocytes, n = 6",19.0 ± 2.4 % of control
same,Time constant of onset of hERG1 channel block (τonset),"WT hERG1 channels; 10 μM, repetitive 1-s pulses to 0 mV, oocytes",1.5 min
same,"Unblocked current, % of control","WT hERG1 channels; 10 μM, single long pulse to 0 mV after 4 min pulse-free incubation, 10 µM",19% and 19.2%
same,Inhibition of peak Itail,"WT hERG1 channels; 10 μM, tail currents at -70 mV, n = 6",75 ± 2%
same,"Tail current deactivation time constant, fast component","WT hERG1 channels; at -70 mV in the presence of AZA1 (control 249 ± 8 ms), n = 6",205 ± 17 ms
same,"Tail current deactivation time constant, slow component","WT hERG1 channels; at -70 mV in the presence of AZA1 (control 1003 ± 57 ms), n = 6",745 ± 44 ms
same,Relative amplitude of the slow component of deactivation,WT hERG1 channels; in the presence of AZA1 (control 0.80 ± 0.02),0.72 ± 0.02
same,V0.5 of G-Vt relationship,hEAG1 channels; control 4.6 ± 0.7 mV,6.4 ± 0.9 mV
same,Slope factor k of G-Vt relationship,hEAG1 channels; control 16.3 ± 0.6,15.7 ± 0.7
same,Block of hEAG1 current,hEAG1 channels; test potential +40 mV,15 ± 0.8%
same,Thallium flux via hERG relative to vehicle controls (reduced to),hERG channel [1],10.7 ± 0.56%
same,"Rel. Pot., thallium flux",hERG channel [1],1.0
same,hERG binding of [3H]dofetilide relative to vehicle controls (reduced to),hERG channel [2],19.7 ± 1.4%
same,"Rel. Pot., channel binding",hERG channel [2],1.0
same,Shift of V0.5 for activation,Y652A hERG1 channels,-5 mV
same,Slope factor k of G-Vt relationship,"Y652A hERG1 channels; control 6.4 ± 0.3, n = 5",7.3 ± 0.4
same,V0.5 of G-Vt relationship,"Y652A hERG1 channels; control -20.7 ± 0.6 mV, n = 5",-26.0 ± 0.8 mV
same,Block of peak Itail,Y652A hERG1 channels; n = 5,76 ± 3%
same,Maximum inhibition of hERG currents,hERG channel [3],79.5 ± 1.8%
same,"Rel. Pot., patch clamp",hERG channel [3],1.0
same,Slope factor k of G-Vt relationship,"F656T hERG1 channels; control 7.8 ± 0.1, n = 5",7.3 ± 0.1
same,V0.5 of G-Vt relationship,"F656T hERG1 channels; control -31.0 ± 0.2 mV, n = 5",-32.6 ± 0.3 mV
same,Reduction of peak Itail,"F656T hERG1 channels; test potentials greater than -20 mV, n = 5",7 ± 1%
same,Sensitivity of channel currents to toxin,F656T hERG1 channels; test potentials negative to -20 mV,insensitive
22-demethyl-azaspiracid [AZA3],Thallium flux via hERG relative to vehicle controls (reduced to),hERG channel [1],16.6 ± 0.50%
same,"Rel. Pot., thallium flux",hERG channel [1],0.7
same,Cytotoxic potency relative to AZA1,[4],4.5 fold
same,hERG binding of [3H]dofetilide relative to vehicle controls (reduced to),hERG channel [2],29.3 ± 1.6%
same,Maximum inhibition of hERG currents,hERG channel [3],79.7 ± 1.6%
same,"Rel. Pot., patch clamp",hERG channel [3],1.0
"C=C(C[C@@]12C[C@@H](C)C[C@@H](O1)[C@H]1O[C@]3(C[C@H]1O2)NC[C@H](C)C[C@@H]3C)[C@H]1O[C@@](O)([C@@H](O)[C@@H]2C[C@H]3O[C@@]4(CC[C@]5(CC(C)=C[C@@H](/C=C/CCC(=O)O)O5)O4)[C@H](C)C[C@H]3O2)[C@H](C)C[C@@H]1C [AZA2, 8-methyl-azaspiracid]",Thallium flux via hERG relative to vehicle controls (reduced to),hERG channel [1],9.6 ± 0.79%
same,"Rel. Pot., thallium flux",hERG channel [1],0.8
same,Cytotoxic potency relative to AZA1,[4],8.3 fold
same,hERG binding of [3H]dofetilide relative to vehicle controls (reduced to),hERG channel [2],22.3 ± 1.0%
same,"Rel. Pot., channel binding",hERG channel [2],0.8
same,Maximum inhibition of hERG currents,hERG channel [3],87.3 ± 0.95%
same,"Rel. Pot., patch clamp",hERG channel [3],1.3
